Experimental data from ChEMBL document CHEMBL4138279, “Probing the Antiallergic and Anti-inflammatory Activity of Biflavonoids and Dihydroflavonols from Dietes bicolor” (J Nat Prod, 2018).

Tests used:
RBL-2H3 [1] = assay: Antiallergic activity in anti-DNP IgE-sensitized rat RBL2H3 cells assessed as inhibition of DNP-BSA-induced beta hexosaminidase release pretreated for 10 mins followed by DNP-BSA addition measured after 10 mins by p-NAG substrate based assay; type: functional, cell-based
[2] = Cytotoxicity against rat RBL2H3 cells assessed as cell viability at 400 uM after 24 hrs by MTT assay relative to control; type: cell-based; conditions: RBL-2H3 cells, read-out: Activity
Outline: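 Viability of RBL-2H3 cells, cultured in DMEM with 10% FBS at 37 °C and 5% CO2, was determined by MTT after exposure to pure compounds at 400 μM. It is expressed as % of untreated control, mean ± SD (n = 3). Viability below 80% was classed as cytotoxic.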

RBL-2H3 [3] = assay: Antiallergic activity in rat RBL2H3 cells assessed as inhibition of A23187-induced beta hexosaminidase release at 1 uM pretreated for 20 hrs followed by A23187 addition measured after 1 hr by p-NAG substrate based assay relative to control; type: functional
Outline: (§1)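 Degranulation assay: RBL-2H3 cells were seeded at 2 × 10^4 cells/well overnight and exposed to compounds (1 to 400 μM) for 20 h. They were then activated with calcium ionophore A23187 (1 μM). Released β-hexosaminidase was quantified using p-NAG substrate and expressed as % inhibition relative to A23187 control, mean ± SD (n = 3).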

RBL-2H3 [4] = assay: Antiallergic activity in rat RBL2H3 cells assessed as inhibition of A23187-induced beta hexosaminidase release at 10 uM pretreated for 20 hrs followed by A23187 addition measured after 1 hr by p-NAG substrate based assay relative to control; type: functional; outline: as §1
RBL-2H3 [5] = assay: Antiallergic activity in rat RBL2H3 cells assessed as inhibition of A23187-induced beta hexosaminidase release at 100 uM pretreated for 20 hrs followed by A23187 addition measured after 1 hr by p-NAG substrate based assay relative to control; type: functional; outline: as §1
RBL-2H3 [6] = assay: Antiallergic activity in rat RBL2H3 cells assessed as inhibition of A23187-induced beta hexosaminidase release at 200 uM pretreated for 20 hrs followed by A23187 addition measured after 1 hr by p-NAG substrate based assay relative to control; type: functional; outline: as §1
RBL-2H3 [7] = assay: (§2) Antiallergic activity in anti-DNP IgE-sensitized rat RBL2H3 cells assessed as inhibition of DNP-BSA-induced beta hexosaminidase release at 1 uM pretreated for 20 hrs followed by anti-DNP IgE-sensitization for 2 hrs and subsequent DNP-BSA addition measured after 1 hr by p-NAG substrate based assay relative to control; type: functional
Outline: (§3)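 RBL-2H3 cells in DMEM with 10% FBS at 37 °C and 5% CO2 were seeded at 3 × 10^4 cells/well overnight, then treated 20 h with compounds (1 to 400 μM). Cells were sensitized with anti-DNP IgE (1 μg/mL, at least 2 h) and challenged with DNP-BSA (100 ng/mL) for 1 h. β-Hexosaminidase was read with p-NAG substrate as % inhibition versus antigen control. Mean ± SD, n = 3.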

RBL-2H3 [8] = assay: as §2, with “at 10” for “at 1”; type: functional; outline: as §3
RBL-2H3 [9] = assay: as §2, with “at 100” for “at 1”; type: functional; outline: as §3
RBL-2H3 [10] = assay: as §2, with “at 200” for “at 1”; type: functional; outline: as §3
Neutrophil [11] = assay: (§4) Anti-inflammatory activity in human neutrophils assessed as inhibition of fMLP/CB-induced superoxide anion generation pretreated for 5 mins followed by cytochalasin B addition for 3 mins and subsequent fMLP stimulation for 10 mins by superoxide dismutase inhibitable reduction of ferricytochrome c based spectrophotometric assay; type: functional, cell-based
Outline: (§5)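 Human neutrophils isolated from venous blood of healthy adult volunteers (20−30 years), stimulated with fMLF/cytochalasin B. Superoxide anion was measured as ferricytochrome c reduction. Pure compounds were tested at 0.3 to 10 μM. IC50 was taken as the concentration giving 50% inhibition, and single-point values as % inhibition at 10 μM versus fMLF/CB control. Mean ± SEM, n = 3−4.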

Neutrophil [12] = assay: as §4, with “generation at 10 uM” for “generation”, “assay relative to control” for “assay”; type: functional; outline: as §5
Neutrophil [13] = assay: Antiinflammatory activity in human neutrophils assessed as inhibition of fMLP/CB-induced elastase release pretreated for 5 mins followed by fMLP/CB stimulation using MeO-Suc-Ala-Ala-Pro-Val-p-nitroanilide as substrate; type: functional, cell-based
Outline: (§6)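 Elastase release from fMLF/cytochalasin B-activated human neutrophils, isolated from venous blood of healthy volunteers aged 20−30, measured with N-methoxysuccinyl-Ala-Ala-Pro-Val-p-nitroanilide as substrate. Pure compounds were tested at 0.3 to 10 μM. Results are IC50 or % inhibition at 10 μM relative to fMLF/CB control, mean ± SEM (n = 3−4).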

Neutrophil [14] = assay: Antiinflammatory activity in human neutrophils assessed as inhibition of fMLP/CB-induced elastase release at 10 uM pretreated for 5 mins followed by fMLP/CB stimulation using MeO-Suc-Ala-Ala-Pro-Val-p-nitroanilide as substrate relative to control; type: functional; outline: as §6
RBL-2H3 [15] = assay: Antiallergic activity in rat RBL2H3 cells assessed as inhibition of A23187-induced beta hexosaminidase release at 400 uM pretreated for 20 hrs followed by A23187 addition measured after 1 hr by p-NAG substrate based assay relative to control; type: functional; outline: as §1
RBL-2H3 [16] = assay: as §2, with “at 400” for “at 1”; type: functional; outline: as §3
Neutrophil elastase = biological target: T1, Neutrophil elastase (Homo sapiens, UniProt P08246); assay: Inhibition of human neutrophil elastase using N-Methoxysuccinyl-Ala-Ala-Pro-Val-p-nitroanilid as substrate measured after 1 hr
T1 sequence (P08246 whole entry): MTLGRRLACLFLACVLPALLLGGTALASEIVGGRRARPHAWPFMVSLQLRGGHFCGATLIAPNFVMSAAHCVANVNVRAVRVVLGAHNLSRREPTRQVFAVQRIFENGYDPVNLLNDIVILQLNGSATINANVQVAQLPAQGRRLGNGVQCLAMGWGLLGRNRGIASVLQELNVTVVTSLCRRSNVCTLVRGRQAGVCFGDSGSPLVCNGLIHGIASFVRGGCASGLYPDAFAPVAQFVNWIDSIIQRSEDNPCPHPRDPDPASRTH

RBL-2H3 [17] = assay: Antiallergic activity in rat RBL2H3 cells assessed as inhibition of A23187-induced beta hexosaminidase release at 10 nM pretreated for 20 hrs followed by A23187 addition measured after 1 hr by p-NAG substrate based assay relative to control; type: functional
RBL-2H3 [18] = assay: as §2, with “10 nM” for “1 uM”; type: functional

Row | SMILES | IC50 (RBL-2H3 [1]) | viability at 24 h, 400 µM [2] | inhibition at 1 µM (RBL-2H3 [3]) | inhibition at 10 µM (RBL-2H3 [4]) | inhibition at 100 µM (RBL-2H3 [5]) | inhibition at 200 µM (RBL-2H3 [6]) | inhibition at 1 µM (RBL-2H3 [7]) | inhibition at 10 µM (RBL-2H3 [8]) | inhibition at 100 µM (RBL-2H3 [9]) | inhibition at 200 µM (RBL-2H3 [10]) | IC50 (Neutrophil [11]) | inhibition at 10 µM (Neutrophil [12]) | IC50 (Neutrophil [13]) | inhibition at 10 µM (Neutrophil [14]) | inhibition at 400 µM (RBL-2H3 [15]) | inhibition at 400 µM (RBL-2H3 [16]) | IC50 (Neutrophil elastase) | inhibition at 0.01 µM (RBL-2H3 [17]) | inhibition at 0.01 µM (RBL-2H3 [18])
1 | COc1c(O)cc(O)c2c1O[C@H](c1ccccc1)[C@@H](O)C2=O | > 100 µM | – | – | – | – | – | – | – | – | – | – | – | – | – | – | – | – | – | –
2 | COc1cc(O)c2c(=O)c(-c3ccc(O)c(OC)c3)coc2c1 | > 100 µM | 69% | 0.3% | 1.7% | 23.7% | 22.7% | 2.3% | 1.3% | 9% | 18% | > 10 µM | 48.9% | > 10 µM | 27.1% | – | – | – | – | –
3 | COc1c2c(cc3c1C(=O)[C@H](O)[C@@H](c1ccccc1)O3)OCO2 (relative stereo) | > 100 µM | – | – | – | – | – | – | – | – | – | – | – | – | – | – | – | – | – | –
4 | COc1cc(OC)c2c(c1)O[C@H](c1ccccc1)[C@@H](O)C2=O (relative stereo) | > 100 µM | – | – | – | – | – | – | – | – | – | – | – | – | – | – | – | – | – | –
5 | O=c1cc(-c2ccc(O)c(-c3c(O)cc(O)c4c(=O)cc(-c5ccc(O)cc5)oc34)c2)oc2cc(O)cc(O)c12 [AMENTOFLAVONE] | – | 97.7% | 2% | 6.7% | 0% | 3.3% | 4.7% | 1.3% | 2.7% | 7.7% | 1.01 µM | 104% | 0.75 µM | 108% | 42.3% | 50% | 1.27 µM | – | –
6 | C[C@@H]1C[C@H]2[C@@H]3CCC4=CC(=O)C=C[C@]4(C)[C@@]3(F)[C@@H](O)C[C@]2(C)[C@@]1(O)C(=O)CO [DEXAMETHASONE] | – | – | – | – | – | – | – | – | – | – | – | – | – | – | – | – | – | 80.7% | 79.7%
7 | O=c1cc(N2CCOCC2)oc2c(-c3ccccc3)cccc12 [LY-294002] | – | – | – | – | – | – | – | – | – | – | 1.25 µM | 96.5% | 3.44 µM | 71.5% | – | – | – | – | –
8 | O=c1cc(-c2ccc(O)c(-c3c(O)cc4oc(-c5ccc(O)cc5)cc(=O)c4c3O)c2)oc2cc(O)cc(O)c12 [ROBUSTAFLAVONE] | – | 92.3% | 2.3% | 5.3% | 6% | 2.7% | 4% | 3% | 2.7% | 3% | 1.01 µM | 105% | 0.45 µM | 103% | 45.3% | 49% | 1.33 µM | – | –
